WT yeast gro inh – growth inhibition of WT yeast, mitochondrial fusion screen. mitochondrial fusion phenotypic screen, WT strain. inhibition, % at 10 µM. 190,000 compounds, 2.1% hits; in the data active = inhibition above about 58%; tested in S. cerevisiae
Diaphorase inh – counter-screen for diaphorase-based assays: diaphorase inhibitors and chemical oxidizers; diaphorase resazurin-to-resorufin fluorescence, NADH, 16 min; bacterial (C. kluyveri) enzyme, not human; inhibition, % at 20 µM; 190,000 compounds, 0.69% hits;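 active = primary screen inhibition at 20 µM above a set limit, cut at about 50% in these data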
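controls = No-NADH positive control and DMSO neutral control | system = Clostridium kluyveri diaphorase enzyme | timing = reaction incubation of 16 min at room temperature | signal = resorufin fluorescence 544/590 nm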
Lmaj promast – Leishmania major promastigote growth inhibition. Leishmania major promastigotes, resazurin fluorescence viability. 200,000 compounds, 9% hits. AID 1063. inhibition, % at 10 µM;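 also: promastigotes grown with compound for 44 hours at 28 °C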
G6PDH CS – L. mesenteroides G6PDH inhibition counter-screen; inhibition, % at 5 µM; AID 1020; Purified L. mesenteroides G6PDH, diaphorase/resazurin coupled fluorescence, 45 min; 200,000 compounds, 0.12% hits
Diaphorase act – diaphorase activation or chemical reduction counter-screen. Diaphorase/resazurin coupled assay, resorufin fluorescence, 16 min; stronger effect = higher value; 1 = vehicle wells, 0 = NADH-free wells. activation factor at 20 µM. 190,000 compounds, 0.005% hits;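 active = diaphorase activity raised at least twofold by the compound at 20 µM; inactive = activation factor below 2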
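Material: purified diaphorase enzyme from Clostridium kluyveri / Medium: HEPES pH 7.4 buffer with MgCl2 and Tween 20 / Schedule: enzyme reaction of 16 min at room temperature / Measured by: resorufin fluorescence, excitation 544 nm, emission 590 nm / Evaluation: rise in resorufin formation, marking diaphorase activation or chemical reduction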
A number is an active result. A selection: hits, their analogues and other compounds. The true share with any hit is near 11%. Rule as the data show it, unless noted: active = inhibition above about 50%; inactive = the rest.

What do the screens show for `CC(NC(=O)C(c1ccccc1)c1ccccc1)C(=O)N1CCCCC1` (centres undefined)?
WT yeast gro inh: inactive; Diaphorase inh: inactive; Lmaj promast: 51.5; G6PDH CS: inactive; Diaphorase act: inactive

How did O=C(NCc1nnc(SCC(=O)N2CCOCC2)o1)c1c(F)cccc1Cl do in these assays?
WT yeast gro inh: inactive; Diaphorase inh: inactive; Lmaj promast: inactive; G6PDH CS: inactive; Diaphorase act: inactive

What do the screens show for `O=C1O/C(=C/c2ccccc2)c2ccccc21`?
WT yeast gro inh: inactive; Diaphorase inh: inactive; Lmaj promast: inactive; G6PDH CS: inactive; Diaphorase act: inactive

Results for Cc1ccccc1NC(=O)Cc1nc(CSc2nnc(-c3ccc4c(c3)OCO4)o2)cs1 ?
WT yeast gro inh: inactive; Diaphorase inh: inactive; Lmaj promast: 86.2; G6PDH CS: inactive; Diaphorase act: inactive

Results for CCC(=O)N(Cc1ccco1)c1nc(C(=O)Nc2ccc(Cl)cc2)c(C)s1 ?
WT yeast gro inh: inactive; Diaphorase inh: inactive; Lmaj promast: inactive; G6PDH CS: inactive; Diaphorase act: inactive

Results for CCSc1nc2ccccc2n1C(=O)/C=C\c1ccc(OC)c(OC)c1 ?
WT yeast gro inh: inactive; Diaphorase inh: inactive; Lmaj promast: 89.7; G6PDH CS: inactive; Diaphorase act: inactive

How did N#Cc1nc(-c2ccc(OCc3ccc(Cl)cc3)cc2)oc1N1CCC(C(N)=O)CC1 do in these assays?
WT yeast gro inh: inactive; Diaphorase inh: inactive; Lmaj promast: inactive; G6PDH CS: inactive; Diaphorase act: inactive

What do the screens show for `COc1cc2nc(SCc3c(C)noc3C)n(CCC3=CCCCC3)c(=O)c2cc1OC`?
WT yeast gro inh: inactive; Diaphorase inh: inactive; Lmaj promast: 61.5; G6PDH CS: inactive; Diaphorase act: inactive

What do the screens show for `COc1ccc(-c2cnnc(N/N=C/c3ccc(OC)c(OC)c3)n2)cc1`?
WT yeast gro inh: inactive; Diaphorase inh: inactive; Lmaj promast: inactive; G6PDH CS: inactive; Diaphorase act: inactive

What do the screens show for `CCCC[n+]1ccn(-c2nc3ccccc3nc2[N-]S(=O)(=O)c2ccccc2)c1`?
WT yeast gro inh: inactive; Diaphorase inh: inactive; Lmaj promast: 54.0; G6PDH CS: inactive; Diaphorase act: inactive

What do the screens show for `COc1cc(Cl)cc(/C=C/c2ccc3ccccc3n2)c1OC(C)=O`?
WT yeast gro inh: 60; Diaphorase inh: inactive; Lmaj promast: inactive; G6PDH CS: inactive; Diaphorase act: inactive

Results for CN(c1cccc(NC(=O)CN(c2ccc(C34CC5CC(CC(C5)C3)C4)cc2)S(C)(=O)=O)c1)S(C)(=O)=O ?
WT yeast gro inh: inactive; Diaphorase inh: inactive; Lmaj promast: 90; G6PDH CS: inactive; Diaphorase act: inactive

What do the screens show for `Clc1ccc(-c2n[nH]c3c2CCC3)cc1Cl`?
WT yeast gro inh: inactive; Diaphorase inh: inactive; Lmaj promast: inactive; G6PDH CS: inactive; Diaphorase act: inactive

How did COc1ccc(Br)cc1CN(C)CC(=O)Nc1ccccc1Cl do in these assays?
WT yeast gro inh: 67.1; Diaphorase inh: inactive; Lmaj promast: inactive; G6PDH CS: inactive; Diaphorase act: inactive

What do the screens show for `CCOC(=O)Cn1nnnc1C(CC)N(Cc1ccccc1)Cc1cc2cc(C)ccc2[nH]c1=O` (centres undefined)?
WT yeast gro inh: inactive; Diaphorase inh: inactive; Lmaj promast: 97; G6PDH CS: inactive; Diaphorase act: inactive

What do the screens show for `COc1ccc(Cl)cc1C(=O)N(Cc1nc(-c2cccc(C)c2)no1)C(C)C`?
WT yeast gro inh: inactive; Diaphorase inh: inactive; Lmaj promast: 85; G6PDH CS: inactive; Diaphorase act: inactive

What do the screens show for `CCOC(=O)C1(CCOc2ccccc2)CCN(Cc2cnc(SC)nc2)CC1`?
WT yeast gro inh: inactive; Diaphorase inh: inactive; Lmaj promast: 86.1; G6PDH CS: inactive; Diaphorase act: inactive

What do the screens show for `Cc1noc(C)c1COC(=O)C(c1ccccc1)c1ccccc1`?
WT yeast gro inh: inactive; Diaphorase inh: inactive; Lmaj promast: inactive; G6PDH CS: inactive; Diaphorase act: inactive

What do the screens show for `O=[N+]([O-])c1cc(/C=N/O)ccc1Sc1ccccc1`?
WT yeast gro inh: inactive; Diaphorase inh: inactive; Lmaj promast: 78; G6PDH CS: inactive; Diaphorase act: inactive

Results for COc1ccc(NC(=O)c2sc(Cl)nc2-c2ccccc2)cc1 ?
WT yeast gro inh: inactive; Diaphorase inh: inactive; Lmaj promast: inactive; G6PDH CS: inactive; Diaphorase act: inactive

Results for CCOc1ccc(CN2CCN(Cc3cccn3-c3ncccn3)CC2CCO)cc1 (centres undefined) ?
WT yeast gro inh: inactive; Diaphorase inh: inactive; Lmaj promast: inactive; G6PDH CS: inactive; Diaphorase act: inactive

Results for Cc1cc(C)n(-c2nc3ccccc3nc2N2CCN(S(=O)(=O)c3ccc4ccccc4c3)CC2)n1 ?
WT yeast gro inh: inactive; Diaphorase inh: inactive; Lmaj promast: 53.6; G6PDH CS: inactive; Diaphorase act: inactive

Results for CCOC(=O)c1cc2c(=O)n3ccccc3nc2n(Cc2ccco2)c1=NC(=O)c1cccnc1 ?
WT yeast gro inh: inactive; Diaphorase inh: inactive; Lmaj promast: inactive; G6PDH CS: inactive; Diaphorase act: inactive

What do the screens show for `COc1ccc(Nc2nc(C)cc(C)c2C(N)=O)c(OC)c1`?
WT yeast gro inh: inactive; Diaphorase inh: inactive; Lmaj promast: inactive; G6PDH CS: inactive; Diaphorase act: inactive

How did O=C(c1noc2c1CCCC2)N1CCC(CO)(Cc2ccccc2Cl)CC1 do in these assays?
WT yeast gro inh: inactive; Diaphorase inh: inactive; Lmaj promast: inactive; G6PDH CS: inactive; Diaphorase act: inactive

Results for CCN1C(=O)S/C(=C/c2c(OCc3ccc(C(=O)O)cc3)ccc3ccccc23)C1=O ?
WT yeast gro inh: 72.7; Diaphorase inh: inactive; Lmaj promast: inactive; G6PDH CS: inactive; Diaphorase act: inactive

Results for CCC(C)NC(=O)c1c(C)cc(=O)oc1C (centres undefined) ?
WT yeast gro inh: inactive; Diaphorase inh: inactive; Lmaj promast: inactive; G6PDH CS: inactive; Diaphorase act: inactive

How did CCOC(=O)C(NC=O)(NC(C)(C)C)C(=O)OCC do in these assays?
WT yeast gro inh: inactive; Diaphorase inh: inactive; Lmaj promast: inactive; G6PDH CS: inactive; Diaphorase act: inactive

How did CCOc1nc(NCCc2ccc(OC)c(OC)c2)nc(NC(C)(C)CO)n1 do in these assays?
WT yeast gro inh: inactive; Diaphorase inh: inactive; Lmaj promast: 53; G6PDH CS: inactive; Diaphorase act: inactive

What do the screens show for `Cc1ccc(S(=O)(=O)N2CCCOC2CNC(=O)C(=O)NCc2ccco2)cc1` (centres undefined)?
WT yeast gro inh: inactive; Diaphorase inh: inactive; Lmaj promast: inactive; G6PDH CS: inactive; Diaphorase act: inactive

What do the screens show for `O=S(=O)(Nc1ccc(O)c(Sc2nc3ccccc3s2)c1)c1cccc2ccccc12`?
WT yeast gro inh: 69; Diaphorase inh: inactive; Lmaj promast: inactive; G6PDH CS: inactive; Diaphorase act: inactive

What do the screens show for `CN1CCC(N(C)CC(=O)Nc2cccc(Oc3ccccc3)c2)CC1`?
WT yeast gro inh: inactive; Diaphorase inh: inactive; Lmaj promast: 96; G6PDH CS: inactive; Diaphorase act: inactive

Results for CC1(C)Cc2c(C#N)c(N3CCN(C(=O)c4ccco4)CC3)nc(-c3ccco3)c2CS1 ?
WT yeast gro inh: inactive; Diaphorase inh: inactive; Lmaj promast: inactive; G6PDH CS: inactive; Diaphorase act: inactive
